Data from ChEMBL document CHEMBL2311422, “Studies on synthesis, stability, release and pharmacodynamic profile of a novel diacerein-thymol prodrug” (Bioorg Med Chem Lett, 2013).
The source made the active and inactive calls. The calls are words filed in the database; no cut-off is given here.

Legend:
Stomach = assay: Metabolic stability in Wistar rat stomach homogenate over 4.5 hrs; type: ADME, tissue-based; conditions: tissue homogenate
Procedure, shortened: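 Rat stomach homogenized with its contents and diluted to half with HCl buffer pH 1.2. Prodrug stock 100 μg/ml in HCl buffer; 0.8 ml stock plus 0.2 ml homogenate incubated at 37 °C. Samples centrifuged at 10,000 rpm, 4 °C, 10 min, then filtered. UV read at 232/259 nm against HCl buffer blank; quantified from calibration curves.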

[1] = Half life in Wistar rat small intestine homogenate; type: ADME, tissue-based
Procedure, shortened: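 Small intestine from an ether-anaesthetized male Wistar rat, homogenized with its contents and diluted to half with phosphate buffer pH 7.4. Prodrug stock 0.8 ml plus homogenate 0.2 ml, 37 °C for 4.5 h. Centrifuged and filtered, then UV read at 230 nm (prodrug) and 258 nm (diacerein) against phosphate buffer blank. First-order K averaged over three readings.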

[2] = Half life in phosphate buffer at pH 7.4; type: physicochemical
Procedure, shortened: (§1)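 Same procedure in phosphate buffer pH 7.4 at 37 °C, followed over 4.5 h. UV read at 230 nm (prodrug remaining) and 258 nm (diacerein released). First-order rate constants taken from plots; mean K and SD from three readings, with half-life derived from these.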

Rattus norvegicus [3] = assay: Antiinflammatory activity in Wistar rat assessed as inhibition of FCA-induced paw edema at 6.8 mg/kg, po administered on days 13 post FCA-challenge measured up to days 28 relative to control; type: functional
Procedure, shortened: (§2)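 Male Wistar rats (200–250 g), n = 6 per group. Complete Freund's adjuvant, 0.1 ml, injected sub-plantar into left hind paw on day 1. Oral dosing as 0.25% sodium CMC suspension, days 13–28. Body weight, joint diameter (digital vernier caliper) and paw volume (plethysmometer) recorded on days 0, 3, 7, 12, 15, 19, 21 and 28. Edema inhibition = 1 − (Vt/Vc) × 100, using mean relative paw-volume change versus arthritic controls. Mean ± SEM; two-way ANOVA with Bonferroni post test.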

Rattus norvegicus [4] = assay: Antiarthritic activity against FCA-induced arthritis in Wistar rat assessed as increase in body weight at 6.8 mg/kg, po administered from day 13 post FCA-challenge measured after 28 days relative to control; type: functional, organism-based; set-up: dose 6.8 mg/kg; procedure, shortened: as §2
[5] = Chemical stability in HCl buffer up to 3 hrs at pH 1.2; type: physicochemical; conditions: pH 1.2, 3 h
Procedure, shortened: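 10 mg prodrug in 100 ml HCl buffer pH 1.2, held at 37 ± 1 °C with occasional stirring. 5 ml aliquots withdrawn over 0–180 min, each replaced with fresh buffer. Samples read directly by UV at 232 nm (intact prodrug) and 259 nm (released diacerein). Triplicate runs.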

[6] = Chemical stability in HCl buffer over 3 hrs at pH 1.2; conditions: pH 1.2, 3 h
Rattus norvegicus [7] = assay: Gastrointestinal toxicity against fasted Wistar rat assessed as ulcer index at 68 mg/kg, po (reference value: 1.78 +/- 0.6); type: organism-based; set-up: dose 68 mg/kg, route oral; conditions: in vivo
Rattus norvegicus [8] = assay: Antiarthritic activity against FCA-induced arthritis in Wistar rat assessed as reduction in joint diameter at 6.8 mg/kg, po administered from day 13 post FCA-challenge measured up to day 28 relative to control; type: functional, organism-based; set-up: dose 6.8 mg/kg; procedure, shortened: as §2
[9] = Prodrug conversion in phosphate buffer assessed as diacerein released after 30 mins at pH 7.4; type: physicochemical; conditions: pH 7.4, 0.5 h; procedure, shortened: as §1
Rattus norvegicus [10] = assay: Antiarthritic activity in Wistar rat assessed as inhibition of FCA-induced mononuclear cell infiltration in synovial tissue of tibio-torsal joint at 6.8 mg/kg, po administered on day 13 post FCA-challenge measured on day 28 by hematoxylin and eosin staining method relative to control; type: functional, organism-based; set-up: dose 6.8 mg/kg
Procedure, shortened: (§3)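 Male Wistar rats, arthritis induced by sub-plantar FCA and oral dosing on days 13–28. Animals sacrificed on day 28. Ankle joints fixed 24 h in 10% buffered formalin, decalcified in 5% formic acid, paraffin-embedded and sectioned at 5 μm. H&E-stained sections read by light microscopy for synovial hyperplasia, pannus, joint-space destruction, inflammatory cell infiltration and synovitis.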

[11] = n-octanol-phosphate buffer distribution coefficient, log P of the compound at pH 7.4; type: physicochemical
Procedure, shortened: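 Shake-flask partitioning between n-octanol and phosphate buffer pH 7.4, with UV spectrophotometric quantification.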

Rattus norvegicus [12] = assay: Antiarthritic activity in Wistar rat assessed as inhibition of FCA-induced inflammatory cell infiltration in subcutaneous tissue of tibio-torsal joint at 6.8 mg/kg, po administered on day 13 post FCA-challenge measured on day 28 by hematoxylin and eosin staining method relative to control; type: functional, organism-based; set-up: dose 6.8 mg/kg; procedure, shortened: as §3
Rattus norvegicus [13] = assay: Gastrointestinal toxicity against fasted Wistar rat assessed as ulcer index at 20.4 mg/kg, po (reference value: 1.78 +/- 0.6); type: organism-based; set-up: dose 20.4 mg/kg, route oral; conditions: in vivo
Rattus norvegicus [14] = assay: Antiarthritic activity against FCA-induced arthritis in Wistar rat assessed as reduction in joint diameter at 2.04 mg/kg, po administered from day 13 post FCA-challenge measured up to day 28 relative to control; type: functional, organism-based; set-up: dose 2.04 mg/kg; procedure, shortened: as §2
Rattus norvegicus [15] = assay: Antiinflammatory activity in Wistar rat assessed as inhibition of FCA-induced paw edema at 2.04 mg/kg, po administered on days 13 post FCA-challenge measured up to days 28 relative to control; type: functional; procedure, shortened: as §2
Rattus norvegicus [16] = assay: Antiarthritic activity in Wistar rat assessed as inhibition of FCA-induced subcutaneous inflammation of tibio-torsal joint at 2.04 mg/kg, po administered on day 13 post FCA-challenge measured on day 28 by hematoxylin and eosin staining method relative to control; type: functional, organism-based; set-up: dose 2.04 mg/kg; procedure, shortened: as §3
Rattus norvegicus [17] = assay: Antiarthritic activity against FCA-induced arthritis in Wistar rat assessed as increase in body weight at 2.04 mg/kg, po administered from day 13 post FCA-challenge measured after 28 days relative to control; type: functional, organism-based; set-up: dose 2.04 mg/kg; procedure, shortened: as §2
Rattus norvegicus [18] = assay: Gastrointestinal toxicity against fasted Wistar rat assessed as ulcer index at 50 mg/kg, po (reference value: 1.78 +/- 0.6); type: organism-based; set-up: dose 50 mg/kg, route oral; conditions: in vivo
Rattus norvegicus [19] = assay: Antiarthritic activity against FCA-induced arthritis in Wistar rat assessed as reduction in joint diameter at 5 mg/kg, po administered from day 13 post FCA-challenge measured from day 15 to day 28 relative to control; type: functional, organism-based; set-up: dose 5 mg/kg; procedure, shortened: as §2
Rattus norvegicus [20] = assay: Antiarthritic activity against FCA-induced arthritis in Wistar rat assessed as increase in body weight at 5 mg/kg, po administered from day 13 post FCA-challenge measured after 28 days relative to control; type: functional, organism-based; set-up: dose 5 mg/kg; procedure, shortened: as §2
Rattus norvegicus [21] = assay: Antiinflammatory activity in Wistar rat assessed as inhibition of FCA-induced paw edema at 5 mg/kg, po administered on days 13 post FCA-challenge measured up to days 28 relative to control; type: functional; procedure, shortened: as §2
Rattus norvegicus [22] = assay: Antiarthritic activity in Wistar rat assessed as inhibition of FCA-induced subcutaneous inflammation of tibio-torsal joint at 5 mg/kg, po administered on day 13 post FCA-challenge measured on day 28 by hematoxylin and eosin staining method relative to control; type: functional, organism-based; set-up: dose 5 mg/kg; procedure, shortened: as §3

Question: Which results are given for `CC(=O)Oc1cccc2c1C(=O)c1c(OC(C)=O)cc(C(=O)Oc3cc(C)ccc3C(C)C)cc1C2=O`?
Answer: Stability (Stomach): Stable; half-life [1]: 2.8 h; half-life [2]: 3.22 h; inhibition in vivo at 6.8 mg/kg (Rattus norvegicus [3]): 78.9%; Activity (Rattus norvegicus [4]): Active; Stability [5]: Stable; Stability [6]: Stable; UI (Rattus norvegicus [7]): 4.17; Activity (Rattus norvegicus [8]): Active; Drug metabolism [9]: Active; inhibition (Rattus norvegicus [10]): inactive; logD [11]: 0.565; inhibition (Rattus norvegicus [12]): Active

Question: For `Cc1ccc(C(C)C)c(O)c1` [THYMOL], which UI (Rattus norvegicus [13]) is on record?
Answer: 1.98

Question: What about the Activity (Rattus norvegicus [14]) of the same molecule?
Answer: Active

Question: What about the inhibition in vivo at 2.04 mg/kg (Rattus norvegicus [15]) of the same molecule?
Answer: 9.1%

Question: And the inhibition (Rattus norvegicus [16])?
Answer: inactive

Question: What about the Activity (Rattus norvegicus [17]) of the same molecule?
Answer: inactive

Question: Which results are given for `CC(=O)Oc1cccc2c1C(=O)c1c(OC(C)=O)cc(C(=O)O)cc1C2=O` [DIACEREIN]?
Answer: UI (Rattus norvegicus [18]): 6.03; Activity (Rattus norvegicus [19]): Active; Activity (Rattus norvegicus [20]): Active; inhibition in vivo at 5 mg/kg (Rattus norvegicus [21]): 56.9%; inhibition (Rattus norvegicus [22]): inactive; logD [11]: 0.46
